These results are taken from ChEMBL document CHEMBL4680079, “Discovery of a Quinoline-4-carboxamide Derivative with a Novel Mechanism of Action, Multistage Antimalarial Activity, and Potent in Vivo Efficacy” (J Med Chem, 2016).

In general, EC50 refers to the concentration that produces a half-maximal response. The AUC is the area under the concentration-time curve, a measure of exposure. The IC50 is the point on the concentration scale where inhibition reaches its midpoint. In general, Cmax refers to the peak of the concentration-time curve. Usually bioavailability stands for dose-corrected exposure relative to a reference, in per cent. The Tmax is the time at which the peak concentration occurs.

≈ marks a conversion by molar mass, not a printed value. Calls of active or inactive are those of the source. The calls are words filed in the database; no cut-off is given here.

The subject of data set [1] is Plasmodium falciparum. Briefly: Antiplasmodial activity against drug resistant Plasmodium falciparum W2 by [3H]hypoxanthine incorporation assay. Type of data set: functional, organism-based. The gist of the method:
(§1)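 Strains (K1, W2, 7G8, TM90C2A, D6, V1/S resistant; NF54 sensitive) cultured by the Trager and Jensen method; EC50 determined in vitro from [3H]hypoxanthine incorporation.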

Data set [2] concerns Plasmodium falciparum. Briefly: Antiplasmodial activity against drug resistant Plasmodium falciparum […] [3H]hypoxanthine incorporation assay. Type of data set: functional, organism-based. The gist of the method:
as §1

Data set [3] deals with Plasmodium berghei. Briefly: Antiplasmodial activity against Plasmodium berghei ANKA infected in NMRI mouse assessed as reduction in parasitemia at 10 mg/kg, po QD for 4 days. To be noted: time 4 day. Type of data set: functional. Set-up: scale not given: the % may be the effect or the level left. The method, boiled down:
(§2)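 Female NMRI mice (n=3 per group, randomized, not blinded) infected with GFP-transfected P. berghei ANKA. Oral dosing once daily for 4 days in 10% DMSO/40% PEG400/50% water or HPMC suspension vehicle. Parasitaemia measured by flow cytometry on blood collected 96 h after infection. Mice watched for toxicity over 4 h post-dose each day.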

The nature of data set [4]: AUC in NMRI mouse at 3 mg/kg, po administered as gavage by UPLC-MS/MS analysis. Type of data set: ADME, organism-based. Also noted: dose 3 mg/kg. To be noted: in vivo.
Data set [5] can be described thus: Protein binding in CD1 mouse plasma measured after 5 hr by UPLC-MS/MS analysis based equilibrium dialysis method. Type of data set: ADME, cell-free. To be noted: CD1, mouse, read-out: PPB (converted). The method, boiled down:
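Equilibrium dialysis of female CD1 mouse plasma spiked at 10 μg/mL (12-14 kDa membrane) against isotonic buffer for 5 h at ~37°C with shaking. Unbound fraction taken as the buffer/plasma peak-area ratio by UPLC-MS/MS. n=6 replicates, run in triplicate.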

Data set [6] deals with Voltage-gated inwardly rectifying potassium channel KCNH2 (Homo sapiens, UniProt Q12809). Briefly: Inhibition of human ERG by IonWorks patch-clamp electrophysiology method. The gist of the method:
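hERG K⁺ channel inhibition measured by IonWorks patch-clamp electrophysiology. Eight-point concentration-response curves made from 3-fold serial dilutions down from the maximum final assay concentration. Each curve generated on 2 occasions.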

Data set [7] deals with Plasmodium falciparum. Briefly: Antiplasmodial activity against drug resistant Plasmodium falciparum TM90C2A by [3H]hypoxanthine incorporation assay. Type of data set: functional, organism-based. The method, boiled down:
as §1

Data set [8] is described as follows: Permeability of the compound at 10 uM incubated for 5 hrs by UPLC-MS/MS analysis based PAMPA method. To be noted: read-out: permeability. Type of data set: ADME. The gist of the method: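 PAMPA run on a lipid-oil-lipid tri-layer filter at pH 7.4. Compound at 10 μM in PBS (DMSO ≤5%) in donor wells, PBS in acceptor wells, kept 5 h at room temperature. Both compartments quantified by UPLC-MS/MS. Data accepted only when recovery exceeded 70%.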

Data set [9] is described as follows: Cmax in Sprague-Dawley rat at 5 mg/kg, po administered via gavage by UPLC-MS/MS analysis. Type of data set: ADME, organism-based. To be noted: in vivo. Also noted: route oral, dose 5 mg/kg. The method, boiled down: (§3)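 Male Sprague Dawley rats (n=3) gavaged with a solution at 5 mg free base/kg (10 mL/kg; 0.5% w/v HPMC, 0.4% v/v Tween 80, 0.5% v/v benzyl alcohol). Blood sampled at 5, 15, 30 min and 1, 2, 4, 6, 8, 24, 30, 48 h, diluted with two volumes water, analysed by UPLC-MS/MS.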

The test system of data set [10] is Plasmodium berghei. Briefly: Antiplasmodial activity against Plasmodium berghei ANKA infected in NMRI mouse assessed as cure rate at 10 mg/kg, po QD for 4 days. Type of data set: functional, organism-based. To be noted: time 4.0 day. The method, boiled down:
as §2

Data set [11] in a line: Oral bioavailability in Sprague-Dawley rat at 3 mg/kg administered via gavage by UPLC-MS/MS analysis. To be noted: in vivo. Type of data set: ADME, organism-based. The gist of the method:
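Oral gavage solution, 3 mg free base/kg (10 mL/kg; 0.5% w/v HPMC, 0.4% v/v Tween 80, 0.5% v/v benzyl alcohol), given to male Sprague Dawley rats (n=3). Blood taken at 5, 15, 30 min and 1, 2, 4, 6, 8, 24, 30 h, mixed with two volumes water, analysed by UPLC-MS/MS.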

In data set [12] the test system is Plasmodium falciparum. Briefly: Antiplasmodial activity against drug resistant Plasmodium falciparum 7G8 by [3H]hypoxanthine incorporation assay. Type of data set: functional, organism-based. The method, boiled down:
as §1

The nature of data set [13]: Kinetic aqueous solubility of the compound by laser nephelometry. Type of data set: physicochemical. To be noted: read-out: Kinetic_solubility. The gist of the method: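 Kinetic solubility measured by laser nephelometry. DMSO serial dilutions diluted into water to give final 100–5 μg/mL at 1.0% DMSO. Read immediately, in triplicate aliquots.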
The nature of data set [14]: Cmax in NMRI mouse at 3 mg/kg, po administered as gavage by UPLC-MS/MS analysis. Type of data set: ADME, organism-based. Also noted: route oral, dose 3 mg/kg. To be noted: in vivo.
Data set [15] concerns Plasmodium berghei. Briefly: Antiplasmodial activity against Plasmodium berghei ANKA infected in NMRI mouse assessed as reduction in parasitemia at 30 mg/kg, po QD for 4 days. To be noted: time 4 day. Also noted: scale not given: the % may be the effect or the level left. Type of data set: functional. The method, boiled down:
as §2

Data set [16] deals with Plasmodium berghei. Briefly: Antiplasmodial activity against Plasmodium berghei ookinete form assessed as growth inhibition incubated for 22 hrs by GFP-based fluorescence microscopic analysis. Type of data set: functional, organism-based.
Data set [17] can be described thus: Tmax in Sprague-Dawley rat at 5 mg/kg, po administered via gavage by UPLC-MS/MS analysis. Type of data set: ADME, organism-based. To be noted: in vivo. The method, boiled down:
as §3

Sequence of Voltage-gated inwardly rectifying potassium channel KCNH2 (Q12809 whole entry): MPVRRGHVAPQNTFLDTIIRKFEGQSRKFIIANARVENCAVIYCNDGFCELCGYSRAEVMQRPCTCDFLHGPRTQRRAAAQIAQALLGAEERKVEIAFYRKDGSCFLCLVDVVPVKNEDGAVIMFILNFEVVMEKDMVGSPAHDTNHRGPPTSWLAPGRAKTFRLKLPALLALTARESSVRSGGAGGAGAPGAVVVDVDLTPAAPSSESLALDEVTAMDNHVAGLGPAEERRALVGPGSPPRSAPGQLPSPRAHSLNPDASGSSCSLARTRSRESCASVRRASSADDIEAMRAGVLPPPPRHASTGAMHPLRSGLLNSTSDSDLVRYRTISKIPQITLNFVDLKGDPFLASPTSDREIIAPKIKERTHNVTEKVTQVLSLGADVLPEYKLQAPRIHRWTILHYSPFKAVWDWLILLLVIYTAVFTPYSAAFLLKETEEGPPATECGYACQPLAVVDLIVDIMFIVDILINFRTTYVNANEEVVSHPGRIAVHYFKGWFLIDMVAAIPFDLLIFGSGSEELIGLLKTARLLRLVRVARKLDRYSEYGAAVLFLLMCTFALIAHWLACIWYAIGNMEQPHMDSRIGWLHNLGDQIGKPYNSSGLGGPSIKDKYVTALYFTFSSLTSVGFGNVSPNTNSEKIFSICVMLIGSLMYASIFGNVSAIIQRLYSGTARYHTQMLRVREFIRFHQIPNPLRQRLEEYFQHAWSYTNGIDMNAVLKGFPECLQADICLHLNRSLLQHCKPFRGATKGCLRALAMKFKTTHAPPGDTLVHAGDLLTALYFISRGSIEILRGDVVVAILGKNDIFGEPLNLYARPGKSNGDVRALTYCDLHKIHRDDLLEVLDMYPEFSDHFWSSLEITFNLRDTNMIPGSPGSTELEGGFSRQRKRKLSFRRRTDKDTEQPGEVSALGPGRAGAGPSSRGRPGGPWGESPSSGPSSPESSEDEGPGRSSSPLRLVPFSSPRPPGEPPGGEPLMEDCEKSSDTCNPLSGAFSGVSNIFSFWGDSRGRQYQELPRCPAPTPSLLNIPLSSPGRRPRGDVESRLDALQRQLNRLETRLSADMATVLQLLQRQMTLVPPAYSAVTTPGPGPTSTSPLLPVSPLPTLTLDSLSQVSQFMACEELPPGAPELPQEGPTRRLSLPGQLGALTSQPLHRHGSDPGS

On to `O=C(NCCN1CCCC1)c1cc(-c2ccc(CN3CCOCC3)cc2)nc2ccc(F)cc12` [CABAMIQUINE], for which the EC50 in data set [1] came out at 0.4 nM; in [2] it was 0.3 nM; in [7], 0.4 nM; in data set [12], 0.4 nM; in data set [16], 5 nM. The Activity in data set [3] and in data set [15] was 99.9% throughout. The exposure (AUC) in data set [4] is 2990 ng·h/mL. Also, the fraction unbound at 5 h in [5] is 0.37. Moreover, the half-inhibitory concentration (IC50) in data set [6] turned out to be 16000 nM. Moreover, in data set [8], the Papp at 5 h, 10 µM was 7.3 ×10⁻⁶ cm/s. The Cmax in data set [9] turned out to be 180 ng/mL; in [14], 90 ng/mL. In addition, the outcome in data set [10] was Active. Further, the bioavailability in [11] turned out to be 84%. The solubility kinetic in data set [13] was determined as 216 µM (≈ 99.9 µg/mL). Also, the Tmax in data set [17] was determined as 4 h.
